From article PMC11757046 (Journal of medicinal chemistry, 2025) come the findings set out here.

What all share (format): cell-based, human
Series [1] has as its system SH-SY5Y cells. Nature of the series: Detoxification of external aldehyde Ia. The note with it: then 20 μM Ia 24 h, relative to Ia only; for fold increase in cell viability against Ia: 1 mM detox agent 3 h. Summed up:
(§1)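 SH-SY5Y cells grown in DMEM/F12 with 10% FBS and seeded in 96-well plates for ~48 h at 37 °C, 5% CO2. They were pretreated with the test compound in fresh medium, washed twice, then exposed to the aldehyde in medium at 37 °C. Viability was read by SRB at 510 and 565 nm, background-subtracted. Fold change is % viable over aldehyde-only wells. Mean ± SD, n = 6, one-way ANOVA.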

In series [2] the test system is SH-SY5Y cells. Nature of the series: NAD+/NADH ratio assay. The settings on record: MPP+-inhibited cells; negative control 68%.
For series [3], the system named is SH-SY5Y cells. Nature of the series: JC-10 mitochondrial membrane potential assay. The settings on record: MPP+-inhibited cells.
The subject of series [4] is SH-SY5Y cells. In words: Detoxification of external aldehyde IIa. The note with it: IIa 150 μM; relative to IIa only. The procedure, abridged: as §1
The test system of series [5] is SH-SY5Y cells. Nature of the series: Intracellular reactive oxygen species assay. The note with it: for intracellular ROS level relative to untreated control: MPP+-inhibited cells, DCFDA fluorometric assay.
Series [6] relates to SH-SY5Y cells. Nature of the series: Protection of MPP+-inhibited cells. The note with it: then 1 mM MPP+ 24 h, relative to MPP+ only.
Series [7] concerns SH-SY5Y cells. Nature of the series: Aldehyde quantification assay in MPP+-treated cells.
A short description of series [8]: Protection of MPP+-inhibited cells. The settings on record: human.

`CC(C)(O)c1nc2ccc(Cl)cc2cc1N` [Rep, reproxalap]: the “change in cell viability against Ia” value with SH-SY5Y cells [1] (50 μM detox agent 3 h) is “negligible change”. Besides, in the series on SH-SY5Y cells [2], the “intracellular NAD+ content (NAD+ %)” value is on record as 41%. The “MMP, red/green fluorescence ratio (JC-10)” value in the series on SH-SY5Y cells [3] is 0.4. For the same molecule, the “fold improvement in cell viability against IIa” value (from here on “fold improvement”) with SH-SY5Y cells [4] is on record as “none of the conventional detox agents”. Further, in the series with SH-SY5Y cells [5], the “intracellular ROS level relative to untreated control” value is on record as 5.1 ×. Further, the “fold increase in cell viability against MPP+” value (from here on “fold increase … against MPP+”) with SH-SY5Y cells [6] (50 μM detox agent 3 h) was found to be 1.3 fold.
Turning to `O=C1O[C@H]([C@@H](O)CO)C(O)=C1O` [Asc, sodium ascorbate], the “fold increase in cell viability against Ia” value in the series on SH-SY5Y cells [1] is listed as “negligible change”. Also, in the series on SH-SY5Y cells [4], the “fold improvement” value is recorded as “none of the conventional detox agents”. Moreover, the “fold increase … against MPP+” value with SH-SY5Y cells [6] (1 mM detox agent 3 h) came out at 1.1 fold.
The term viability denotes a per cent measure of how many cells are alive, often set against a control. A higher viability goes with less harm to the cells. As for `C[n+]1ccc(-c2ccccc2)cc1.[I-]` [MPP^+, 1-methyl-4-phenylpyridinium iodide], the “aldehyde concentration relative to untreated cells” value in the series on SH-SY5Y cells [7] is “about 44 ×”. The “aldehyde concentration in cells” value in the series on SH-SY5Y cells [7] (Ir2mito used with HCOONa) came to 89 nmol/10^6 cells. Also, the “intracellular NAD+ content (NAD+ %)” value in the series on SH-SY5Y cells [2] is on record as 27%. Besides, the “MMP, red/green fluorescence ratio (JC-10)” value with SH-SY5Y cells [3] was found to be 0.2. The “intracellular ROS level relative to untreated control” value in the series on SH-SY5Y cells [5] was 9.1 ×. Further, in series [8], the viability at 24 h, 1 mM is 54%.
As for `NCCC(=O)N[C@@H](Cc1cnc[nH]1)C(=O)O` [Car, carnosine], in the series with SH-SY5Y cells [1], the “fold increase in cell viability against Ia” value came to 1.3 fold. Also, in the series with SH-SY5Y cells [2], the “intracellular NAD+ content (NAD+ %)” value is “negligible effect”. Further, in the series on SH-SY5Y cells [4], the “fold improvement” value is reported as “none of the conventional detox agents”. The “intracellular ROS level relative to untreated control” value with SH-SY5Y cells [5] came out at 7.5 ×. For the same molecule, the “fold increase … against MPP+” value with SH-SY5Y cells [6] (1 mM detox agent 3 h) is recorded as 1.2 fold.
Take `CCCCCC(O)C=CC=O` (centres unmarked) [Ia, 4-hydroxynon-2-enal]: in the series on SH-SY5Y cells [5] (SH-SY5Y cells treated with Ia), the “ROS levels after treatment with the aldehyde” value was “significantly increased ROS levels”.
Regarding `N[C@@H](Cc1ccc(O)c(O)c1)C(=O)O` [L-Dopa, levodopa], the “fold improvement” value in the series with SH-SY5Y cells [4] was “none of the conventional detox agents”. Further, the “fold increase … against MPP+” value in the series on SH-SY5Y cells [6] (50 μM detox agent 3 h) worked out at 1.2 fold.
